Compounds with a hit are over-represented: about 1.8% of the library has one in this group of screens.
C8 TRAIL sens = viability loss with TRAIL in NB7+C8 cells, primary screen, TRAIL sensitizer project, cell-based, ATPlite luminescence; AID 624354, 2012; hit rate 1% among 360,000; inhibition (viability loss, TRAIL sensitization), % at 10 µM;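 active = compounds causing at least 50% loss of cell viability in the single-dose screen, relative to plate controls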
STAT3 activator = IL-6 driven STAT3 reporter potentiators, primary screen, U3A cells, luciferase, luminescence, MLSCN library. activation (% of control), % at 5.6 µM. IL-6 STAT3-luciferase reporter; 100% = signal with IL-6 EC80 alone. hit rate 0.91% among 190,000;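 active = activation above the screen-wide mean of compound activation plus 3 SD, cut at about 130% in these data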
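Detection: reporter luminescence signal / Assay system: STAT1-lacking human U3A cells, STAT3 luciferase reporter / Incubation: compound pre-incubation 1 h before IL-6, then 6 h stimulation at 37 °C / Control set: IL-6-only high control / Read-out: % activation relative to IL-6 control / Probe or stimulus: Interleukin-6, 33 ng/mL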
STAT3 inh = IL-6 driven STAT3 reporter inhibitors, primary screen, U3A cells, luciferase, luminescence, MLSCN library; IL-6 STAT3-luciferase reporter; host cell line lacks STAT1; inhibition, % at 5.5 µM; hit rate 0.89% among 190,000; AID 862, 2007;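 active = inhibition above the mean inhibition across all screened compounds plus 3 SD, cut at about 44% in these data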
STAT1 inh = STAT1 signaling inhibitors, primary screen, cell-based, HTS, luciferase reporter; NIH 3T3 STAT1-luciferase reporter, IFN-gamma, luminescence; inhibition, % at 5.5 µM; hit rate 0.35% among 200,000;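 active = inhibition above a set limit, the mean inhibition across all tested compounds plus 3 SD, cut at about 34% in these data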
PPC-1+TRAIL kill = compounds killing PPC-1 cancer cells with TRAIL present, primary screen, TRAIL potentiator project, ATPLite luminescence, uHTS; hit rate 0.41% among 220,000; cell killing (% activity), % at 4 µM or 5 µM; PPC-1 cells + TRAIL, ATPLite viability luminescence;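 active = cell killing above 50% in the first pass at 4 µM, then a duplicate retest at 5 µM averaging 50% or more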
Hits are given with their value; n = inactive; x = not tested or not shown.

SMILES	C8 TRAIL sens	STAT3 activator	STAT3 inh	STAT1 inh	PPC-1+TRAIL kill
O=C(COc1ccccc1)Nc1cccc(-c2ccc(N3CCOCC3)nn2)c1	70	x	x	x	x
CC1CCN(c2ccc(-c3cccc(NC(=O)c4ccco4)c3)nn2)CC1	86	x	x	x	x
O=C1c2ccccc2C(c2nnnn2-c2ccc3c(c2)OCCO3)N1CCCn1ccnc1 (stereo not given)	n	x	x	x	x
O=C1c2ccccc2C(=O)c2[nH]c(=O)[nH]c21	75	x	x	x	x
COC(=O)c1ccc2c(c1)C(C)(C)C(/C=C/c1ccc(O)cc1)=[N+]2C	52	n	n	n	n
O=C(NCCc1ccccc1)c1ccc2c(c1)OCO2	71.0	x	x	x	x
CCOc1ccc(C(=O)Nc2nnc(SCC(=O)NCC3CCCO3)s2)cc1 (stereo not given)	92	x	x	x	x
O=C(/C=C/c1cccc(Cl)c1)c1ccc([N+](=O)[O-])o1	68	x	x	x	x
CCCc1ccc(-c2cc(C(=O)N3CCN(c4ccccn4)CC3)c3ccccc3n2)cc1	91	x	x	x	x
C(=C\c1nccc2c1[nH]c1ccccc12)/c1ccccc1	n	x	x	x	n
CN(c1ccccc1)S(=O)(=O)c1ccc(NC(=O)c2nc(S(C)(=O)=O)ncc2Cl)cc1	93	x	x	x	x
Cc1ccc2oc3ccccc3c(=O)c2c1	n	x	x	x	x
CCCCC(=O)c1c(O)c2ccccc2oc1=O	n	n	n	n	n
Cc1cc(-c2nnc(CSc3nnc(NC(=O)c4ccc(C(C)(C)C)cc4)s3)o2)ccc1[N+](=O)[O-]	51	x	x	x	n
O=C(N/N=C/c1cc2c(cc1Cl)OCO2)c1ccc2c(c1)OCCO2	n	x	x	x	n
CCOC(=O)c1sc(=NC(=O)c2ccc(C)cc2)n(C)c1C	n	145	n	n	n
O=C(CC1CCCCC1)c1c(O)c2ccccc2oc1=O	54	n	n	n	n
CCOC(=O)c1nn(-c2ccc(F)cc2)c(=O)cc1OCC(=O)Nc1ccc(F)c(F)c1	n	x	x	x	x
CCOC(=O)C1=C(Cc2ccc(OC)cc2)C(=O)c2ccccc2C1=O	n	n	n	n	n
CC(=O)N1C(C(=O)O)Cc2c([nH]c3ccccc23)C1(C)C (stereo not given)	n	x	x	x	x
NS(=O)(=O)c1ccc(NC2=CC(=O)C(=O)c3ccccc32)cc1	64	x	x	x	x
CN(Cc1cnn(-c2ccc(F)cc2)c1)C(=O)[C@H]1O[C@@H](n2ccc(=O)[nH]c2=O)[C@H](O)[C@@H]1O	n	x	x	x	x
CCOc1ccc(-c2cc(C(=O)N/N=C/c3cccnc3)c3ccccc3n2)cc1	74	x	x	x	x
Cc1nn(-c2nc3ccccc3s2)c(N)c1Sc1ccc(F)cc1	n	158	n	n	n
COc1ccc(NC(=O)CCN2C(=O)c3ccccc3C2=O)c(OC)c1	n	x	x	x	x
SMILES	C8 TRAIL sens	STAT3 activator	STAT3 inh	STAT1 inh	PPC-1+TRAIL kill
COc1cccc(/C=N/NC(=O)c2ccc([N+](=O)[O-])cc2Cl)c1O	54.9	n	n	n	n
CN(c1ccccc1)S(=O)(=O)c1ccc(NC(=O)c2ccccc2)cc1	n	n	n	n	n
Cc1ccnc(NC(=O)c2ccccc2NC(=O)c2ccccc2)c1	n	x	x	x	x
CN(Cc1ccccc1)C(=O)c1cccc(NC(=O)Cc2ccc(NC(=O)C3CCN(C(=O)C4CCCCC4)CC3)cc2)c1	n	x	x	x	x
C/C(=N\NC(=O)c1cc(-c2cccc(OC(C)C)c2)nc2ccccc12)c1cccnc1	n	x	x	x	x
O=C(NCc1ccco1)C1C(=O)Nc2ccccc2C(=O)N1C1CCCCC1 (stereo not given)	n	x	x	x	x
Cn1c(SCC(=O)Nc2ccccc2)nc2c([nH]c3ccccc32)c1=O	n	n	n	n	n
Cc1cccc(C(=O)N2CCN(CCNC(=O)C(=O)Nc3ccc(F)cc3)CC2)c1	n	x	x	x	x
COc1ccccc1N(Cc1ccccc1)S(=O)(=O)c1cccc(C(=O)Nc2cc(C)ccn2)c1	61	x	x	x	x
O=C(NC(=S)Nc1ccccn1)c1ccco1	n	n	n	n	n
CCCCCCCCCCCCCCCC[N+](C)(C)CCN(Cc1ccc(OC)cc1)c1ncccn1	53	x	x	x	x
CCOc1ccc(-c2cc(N3C(=O)Nc4ccccc4N3O)on2)cc1	56	n	n	n	n
CCCCNC(=O)C(NC(=O)c1cnc(C)cn1)C(=O)c1ccccc1 (stereo not given)	n	x	x	x	x
Nn1c(SCC(=O)Nc2nccs2)nnc1C1CC1	n	x	x	x	x
COC(=O)c1ccccc1COc1cccn2c(N(C)Cc3cccs3)c(C)nc12	n	x	x	x	x
CCCC#Cc1ccc2c(c1)O[C@H](CN(C)S(=O)(=O)c1cccc(OC)c1)[C@H](C)CN([C@H](C)CO)S2(=O)=O	n	x	x	x	x
CCOC(=O)C1=C(COC(=O)Cc2ccccc2F)NC(=O)NC1C (stereo not given)	n	x	x	x	x
Cc1ccc(S(=O)(=O)N2CCCC2)cc1[N+](=O)[O-]	n	n	n	n	n
Cc1cc2c(cc1C)-n1nnnc1C(N1CCN(c3ccccc3F)CC1)C(=O)N2 (stereo not given)	n	x	x	x	x
COc1ccc(-c2nnc(NC(=O)c3ccco3)s2)cc1	60	x	x	x	x
Cc1ccccc1/C=C/c1nc2ccccc2c(=O)[nH]1	54	x	x	x	n
C=CCn1c(C)cc(C(=O)COC(=O)[C@@H](NC(=O)c2ccccc2Cl)C(C)C)c1C	85	n	n	n	77
CC(C)C(=O)N1CCN(c2ccccc2NC(=O)c2cccc3ccccc23)CC1	n	x	x	x	x
CCc1nc2ccc(C(=O)NCCN3CCNC3=O)cn2c1N(C)CCC(C)C	n	x	x	x	x
Nc1nc(N)c2cc(CNc3ccc(Cl)c(Cl)c3)ccc2n1	95.1	x	x	x	x
SMILES	C8 TRAIL sens	STAT3 activator	STAT3 inh	STAT1 inh	PPC-1+TRAIL kill
O=C(Nc1nc(-c2ccco2)cs1)c1ccccc1	n	n	n	n	n
CC(=C/c1ccccc1)/C=N/NC(=O)c1cccs1	58	x	x	x	n
Cc1ccnc(NC(=S)NC(=O)c2cccs2)c1	89	n	n	n	61
O=c1c2ccccc2oc2ccc(-c3ccc4cc[nH]c4c3)cc12	53	x	x	x	x
Nc1ccc(C(=O)OCc2nc3cc4ccccc4cc3[nH]2)cc1	n	n	n	n	n
CN1CCN(C2CN(CCc3ccccc3)S(=O)(=O)C2)CC1 (stereo not given)	n	x	x	x	x
Cc1ccc(C2CC2c2n[nH]c(=S)n2-c2ccc(Cl)cc2)cc1 (stereo not given)	72	n	n	n	n
CC(=O)c1cccc(NC(=S)N2CCN(S(=O)(=O)c3ccccc3)CC2)c1	n	x	x	x	x
Cc1ccc(S(=O)(=O)N(C)CC(=O)N2CCN(Cc3ccc4c(c3)OCO4)CC2)cc1	n	x	x	x	x
Oc1c(CN2CCCCC2)cc(Br)c2cccnc12	51	135	n	n	n
COc1ccc(NC(=O)C(CC(=O)O)Cc2ccc(Cl)cc2)cc1 (stereo not given)	n	x	x	x	x

Bioassay records: PubChem BioAssay, several laboratories
